Activity calls are given as the source filed them. The calls are words filed in the database; no cut-off is given here.
Experiments:
[1] = tested on: Leishmania mexicana; assay: (§1) Antileishmanial activity against Leishmania mexicana MNYC/BZ/62/M379 amastigotes expressing red-shifted firefly luciferase from integrated ribosomal (28S) RNA locus infected in mouse J774.A1 cells assessed as parasite survival at 0.1 uM measured after 96 hrs by luminescence based analysis relative to control; assay type: functional; conditions: MNYC/BZ/62/M379, J774.A1
[2] = Cytotoxicity against mouse J774.A1 cells assessed as cell survival at 0.1 uM measured after 96 hrs by SYBR Green II dye based analysis relative to control; assay type: toxicity; conditions: read-out: Survival
Method in brief: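 Uninfected J774A.1 mouse macrophages were plated at 1 × 10⁴ cells/well in DMEM with 10% heat-inactivated FBS and left 3 h at 37 °C to reattach. Compounds were added from DMSO, and analogues were screened at 0.1 μM. After 96 h at 37 °C in 5% CO₂, medium was removed. SYBR Green II (1:1000 in 1% Triton/PBS) was added for 1 h in the dark at room temperature, and fluorescence was read at Ex 485/Em 535 as a DNA-content measure of viability.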

[3] = tested on: Leishmania mexicana; assay: as §1, with “assessed as inhibition of parasite growth” for “assessed as parasite survival”, “of parasite growth at 0.1” for “as parasite survival at 0.1”; assay type: functional; conditions: MNYC/BZ/62/M379, J774.A1, read-out: INH
[4] = Metabolic stability in pre-warmed pooled human liver microsomes assessed as half life at 1 uM measured upto 60 mins by LC-MS analysis; assay type: ADME, Microsome
Method in brief: (§2)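 Compound at 1 μM final with 0.5 mg/mL pooled human or mouse liver microsomes, 1.3 mM NADP and 3.3 mM MgCl₂ in 100 mM potassium phosphate, pH 7.4. Reaction started with 1 U/mL G6PD at 37 °C with shaking.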

[5] = Metabolic stability in pre-warmed pooled mouse liver microsomes assessed as half life at 1 uM measured upto 60 mins by LC-MS analysis; assay type: ADME, Microsome; method in brief: as §2
[6] = tested on: Leishmania mexicana; assay: Antileishmanial activity against Leishmania mexicana MNYC/BZ/62/M379 amastigotes expressing red-shifted firefly luciferase from integrated ribosomal (28S) RNA locus infected in mouse J774.A1 cells assessed as reduction in parasite survival measured after 96 hrs by luminescence based analysis; assay type: functional, organism-based; conditions: MNYC/BZ/62/M379, J774.A1, 96 h
Method in brief: (§3)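 J774A.1 macrophages infected with stationary-phase luciferase-expressing promastigotes at 10:1 parasites:macrophage, overnight at 37 °C, 5% CO₂. Non-internalized parasites washed off and 1 × 10⁴ cells/well replated in MEM/10% HI-FBS. Compounds in DMSO added as serial 3-fold dilutions (typically 10 μM–1 nM) for 96 h. Luciferase luminescence read; EC50 from log-transformed sigmoidal variable-slope fit. Mean ± SD of ≥2 independent experiments.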

[7] = Cytotoxicity against mouse J774.A1 cells assessed as reduction in cell survival measured after 96 hrs by SYBR Green II dye based analysis; assay type: toxicity
Method in brief: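 Uninfected J774A.1 macrophages, 1 × 10⁴ cells/well in DMEM/10% HI-FBS, reattached 3 h, then exposed to compounds for 96 h. DNA content read after lysis with SYBR Green II (1:1000 in 1% Triton/PBS), 1 h dark at room temperature, fluorescence Ex 485/Em 535.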

[8] = Therapeutic index, ratio of EC50 for mouse J774.A1 cells to EC50 for antileishmanial activity against Leishmania mexicana MNYC/BZ/62/M379 amastigotes expressing red-shifted firefly luciferase from integrated ribosomal (28S) RNA locus infected in mouse J774.A1 cells; assay type: toxicity, cell-based; conditions: read-out: TI
[9] = tested on: Leishmania donovani; assay: Antileishmanial activity against Leishmania donovani amastigotes expressing red-shifted firefly luciferase from integrated ribosomal (28S) RNA locus infected in mouse J774.A1 cells assessed as reduction in parasite growth measured after 96 hrs by luminescence based analysis; assay type: functional, organism-based; conditions: J774.A1, 96 h; method in brief: as §3
[10] = tested on: HepG2; assay: Cytotoxicity against human HepG2 cells assessed as inhibition of cell growth incubated for 48 hrs by MTT assay; assay type: toxicity, cell-based
Method in brief: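 HepG2 cells, 2.5 × 10⁴/well in supplemented complete MEM, settled overnight at 37 °C, 5% CO₂. Compounds given as 11 duplicate 1.6-fold dilutions, 10 to 0.15 μg/mL, for 48 h. MTT added for 1 h in the dark at room temperature, formazan dissolved in acidified isopropanol, absorbance read. Triplicate runs; IC50 by sigmoidal variable-slope regression.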

[11] = Therapeutic index, ratio of IC50 for human HepG2 cells to EC50 for antileishmanial activity against Leishmania donovani amastigotes expressing red-shifted firefly luciferase from integrated ribosomal (28S) RNA locus infected in mouse J774.A1 cells; assay type: toxicity, cell-based; conditions: read-out: TI
Method in brief: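 TI computed as HepG2 IC50 divided by L. donovani EC50. HepG2: MTT assay with 48 h exposure to 10–0.15 μg/mL (1.6-fold dilutions), triplicates, sigmoidal variable-slope fit. Amastigotes: J774A.1 macrophages infected with RS-luciferase promastigotes at 10:1, washed after 24 h, then 96 h compound exposure (3-fold dilutions, 10 μM–1 nM) in MEM/10% HI-FBS at 37 °C, 5% CO₂; luciferase readout.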

[12] = tested on: Leishmania mexicana; assay: Antileishmanial activity against Leishmania mexicana amastigotes expressing red-shifted firefly luciferase from integrated ribosomal (28S) RNA locus infected in female BALB/c mouse assessed as retardation of lesion progression by measuring reduction in footpad lesion at 40 mg/kg/day, po …; assay type: functional, organism-based; conditions: time 20-29 day
[13] = tested on: Leishmania mexicana; assay: Antileishmanial activity against Leishmania mexicana amastigotes expressing red-shifted firefly luciferase from integrated ribosomal (28S) RNA locus infected in female BALB/c mouse assessed as retardation of lesion progression by measuring reduction in luminescence signal over infected footpad at …; assay type: functional, organism-based; conditions: dose 40.0 mg/kg/day, route po, time 20-29 day

SMILES | survival at 0.1 µM [1] | viability at 96 h, 0.1 µM [2] | percent inhibition of parasite growth at 0.1 µM [3] | half-life at 1 µM [4] | half-life at 1 µM [5] | EC50 [6] | EC50 at 96 h [7] | selectivity ratio [8] | EC50 [9] | IC50 [10] | selectivity ratio [11] | Activity [12] | Activity [13]
CC1=C(C)/C(=C/NC2CCCCCCC2)N=C1c1ccc[nH]1 | 33.5% | 43.5% | < 80% |  |  |  |  |  |  |  |  |  | 
COC1=CC(c2ccc[nH]2)=N/C1=C\Nc1ccc(F)c(OC)c1.Cl | 98.3% | 58.7% | ~2% | > 1 h |  |  |  |  |  |  |  |  | 
CCC1=CC(c2ccc[nH]2)=N/C1=C\NC1CCCCCC1 | 42.1% | 88.7% | ~60% |  |  |  |  |  |  |  |  |  | 
COC1=CC(c2ccc[nH]2)=N/C1=C\Nc1ccc(Cl)c(OC)c1.Cl | 77.6% | 57.3% | ~22% | > 1 h | > 1 h |  |  |  |  |  |  |  | 
CC1=C(C)/C(=C/NC2CCCCCC2)N=C1c1ccc[nH]1.Cl | 18.2% | 62.8% | < 80% | 0.752 h |  | 55 nM | 908 nM | 16 | 79.5 nM | 21300 nM | 268 |  | 
C(/NC1CCCCC1)=C1/N=C(c2ccc[nH]2)C2=C1CCCC2.Cl | 40.9% | 60.3% |  | 0.445 h |  | 130 nM | 2930 nM | 23 |  | 8210 nM |  | Active | Active
Cl.Clc1ccc(OC2=CC(c3ccc[nH]3)=N/C2=C\NC23CC4CC(CC(C4)C2)C3)cc1 | 7.16% | 67.1% |  | > 1 h | > 1 h | 38.3 nM | 567 nM | 15 | 181 nM | 14500 nM | 80 |  | 
